ASAP1 GAP inh = inhibitors of human ASAP1 ArfGAP activity, primary screen, biochemical, fluorescence polarization; Arf-GAP with SH3 domain, ANK repeat and PH domain-containing protein 1 (Homo sapiens), …; ASAP1-stimulated ARF1 GTP hydrolysis, GDP FP detection; inhibition, % at 16.5 µM; actives 0.19% (n = 360,000); AID 624377, 2012; in the data active = inhibition above about 25%;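 also: 0% = vehicle with enzyme and substrate and 100% = no enzyme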
PAFAH1B3 FP inh = PAFAH1B3 enzyme inhibitors, primary screen, biochemical, fluorescence polarization, human; recombinant PAFAH1B3, FP-rhodamine probe; inhibition, % at 3.39 µM; actives 0.28% (n = 340,000);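 active = inhibition above the screen-wide average of all tested compounds plus 3 SD, cut at about 25% in these data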;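 also: 0% = enzyme with DMSO only and 100% = wells lacking PAFAH1B3 protein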
Target sequence (Q15102 whole entry, looked up): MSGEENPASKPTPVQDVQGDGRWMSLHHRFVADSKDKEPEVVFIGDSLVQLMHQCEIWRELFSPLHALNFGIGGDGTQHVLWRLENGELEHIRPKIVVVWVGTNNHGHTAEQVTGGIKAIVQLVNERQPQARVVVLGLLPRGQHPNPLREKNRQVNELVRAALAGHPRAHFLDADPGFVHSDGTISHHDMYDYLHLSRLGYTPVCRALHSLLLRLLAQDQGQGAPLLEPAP
PAFAH2 FP inh = PAFAH2 enzyme inhibitors, primary screen, biochemical, fluorescence polarization, human; recombinant PAFAH2, FP-rhodamine activity probe; inhibition, % at 3.39 µM; actives 0.99% (n = 340,000); AID 492956, 2010;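 active = inhibition above the mean over all tested compounds plus 3 SD, cut at about 30% in these data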;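 also: inhibitors block probe labeling of enzyme so polarization drops; 0% = enzyme with DMSO and 100% = wells lacking PAFAH2 protein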
ARFGAP1 inh = inhibitors of rat ARFGAP1 GAP activity, primary screen, biochemical, fluorescence polarization, GDP tracer | ADP-ribosylation factor GTPase-activating protein 1 (Rattus norvegicus), Q62848 | Arfgap1-stimulated ARF1 GTP hydrolysis, GDP FP detection | inhibition, % at 16.5 µM | actives 0.26% (n = 360,000);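 active = inhibition above a per-plate limit, mean inhibition of low control wells plus 3 SD, cut at about 25% in these data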;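 also: 0% = DMSO wells with enzyme and 100% = wells lacking Arfgap1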
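Material – truncated rat Arfgap1 GAP domain · Buffer or medium – HEPES-based buffer, pH 7.5 · Reagent – human ARF1(Δ1-17)-GTP substrate · Dosing – 16.5 µM single point, 1.26% DMSO · Schedule – GTP hydrolysis reaction 2 h at 25 °C · Technique – GDP detection by fluorescence polarization · Benchmarks – No-Arfgap1 wells (100%) versus DMSO full-reaction wells (0%) · Repeats – single replicate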
pPAFAH FP inh = pPAFAH enzyme inhibitors, primary screen, biochemical, fluorescence polarization, human; recombinant pPAFAH, FP-rhodamine probe fluorescence polarization; actives 1.5% (n = 330,000); Platelet-activating factor acetylhydrolase (Homo sapiens), Q13093; inhibition, % at 3.39 µM; AID 463082, 2010;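 active = inhibition above the mean inhibition across the screen plus 3 SD, cut at about 25% in these data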;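 also: inhibitors block binding of the rhodamine activity-based probe so polarization drops; 0% = enzyme with DMSO and 100% = wells lacking pPAFAH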
Target sequence (Q13093 whole entry, looked up): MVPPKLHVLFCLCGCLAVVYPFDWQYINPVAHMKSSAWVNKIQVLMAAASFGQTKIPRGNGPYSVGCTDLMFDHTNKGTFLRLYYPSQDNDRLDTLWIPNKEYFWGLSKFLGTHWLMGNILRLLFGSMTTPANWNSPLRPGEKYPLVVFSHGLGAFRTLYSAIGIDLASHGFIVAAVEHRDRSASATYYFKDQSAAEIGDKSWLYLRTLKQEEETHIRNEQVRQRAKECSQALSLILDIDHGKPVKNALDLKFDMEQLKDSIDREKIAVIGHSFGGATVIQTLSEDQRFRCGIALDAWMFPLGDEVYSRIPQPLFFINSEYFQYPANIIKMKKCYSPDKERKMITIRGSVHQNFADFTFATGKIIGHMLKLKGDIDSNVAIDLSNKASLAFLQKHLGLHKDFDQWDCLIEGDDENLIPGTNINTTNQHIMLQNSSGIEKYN
PAFAH1B2 inh = PAFAH1B2 enzyme inhibitors, primary screen, biochemical, fluorescence polarization, human; inhibition, % at 3.39 µM; Platelet-activating factor acetylhydrolase IB subunit alpha2 (Homo sapiens), P68402; actives 1.2% (n = 340,000); recombinant PAFAH1B2, FP-rhodamine activity probe; AID 492953, 2010;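 active = inhibition above the mean of all tested compounds plus 3 SD, cut at about 24% in these data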;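 also: 0% = enzyme with DMSO and 100% = wells lacking PAFAH1B2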
An asterisk follows results filed as active. Sampled rows, rich in hits. Any-hit rate of the full collection: about 2.7%.

How did CC1CCCC(NC(=O)COC(=O)COc2ccccc2Cl)C1C (stereo not given) do in these assays?
ASAP1 GAP inh: -3; PAFAH1B3 FP inh: 1; PAFAH2 FP inh: 4; ARFGAP1 inh: 0; pPAFAH FP inh: 0; PAFAH1B2 inh: -2

What do the screens show for `Cc1ccc(S(=O)(=O)N2[C@@H](c3ccc(Br)cc3)C(C(=O)O)=CC[C@H]2c2ccc3c(c2)OCO3)cc1`?
ASAP1 GAP inh: 4; PAFAH1B3 FP inh: 7; PAFAH2 FP inh: -2; ARFGAP1 inh: -2; pPAFAH FP inh: 7; PAFAH1B2 inh: 72*

Results for CCOc1ccc(CCNC(=O)c2ccc3c(=O)[nH]c4c(C(=O)NC(C)C)sc(=S)n4c3c2)cc1 ?
ASAP1 GAP inh: -10; PAFAH1B3 FP inh: 15; PAFAH2 FP inh: 29; ARFGAP1 inh: 4; pPAFAH FP inh: 29*; PAFAH1B2 inh: 12

What do the screens show for `O=C(Cc1ccc(Cl)cc1)Nc1ccc(S(=O)(=O)Nc2cnc3ccccc3n2)cc1`?
ASAP1 GAP inh: 4; PAFAH1B3 FP inh: 6; PAFAH2 FP inh: -1; ARFGAP1 inh: 11; pPAFAH FP inh: 31*; PAFAH1B2 inh: 20

Results for CSCCC(NS(=O)(=O)c1ccc(Cl)cc1)C(=O)OCc1cccc(Cl)c1 (stereo not given) ?
ASAP1 GAP inh: -5; PAFAH1B3 FP inh: 9; PAFAH2 FP inh: -5; ARFGAP1 inh: 8; pPAFAH FP inh: 8; PAFAH1B2 inh: 33*

How did COc1ccccc1CNc1ccc2c(c1)OC[C@H](CC(C)C)NS2(=O)=O do in these assays?
ASAP1 GAP inh: -12; ARFGAP1 inh: -9

Results for O=C(COc1ccc([N+](=O)[O-])cc1Cl)N1CCOCC1 ?
ASAP1 GAP inh: 3; PAFAH1B3 FP inh: 9; PAFAH2 FP inh: -2; ARFGAP1 inh: 1; pPAFAH FP inh: 4; PAFAH1B2 inh: -5

Results for COc1ccc(Nc2nc3ccccc3nc2NS(=O)(=O)c2ccc(NC(C)=O)cc2)cc1 ?
ASAP1 GAP inh: -7; PAFAH1B3 FP inh: 8; PAFAH2 FP inh: 10; ARFGAP1 inh: -8; pPAFAH FP inh: 27*; PAFAH1B2 inh: 7

How did CC1(c2ccc3ccccc3c2)NC(=O)N(CC(=O)Nc2cccc(S(=O)(=O)N3CCOCC3)c2)C1=O (stereo not given) do in these assays?
ASAP1 GAP inh: 18; PAFAH1B3 FP inh: -8; PAFAH2 FP inh: -10; ARFGAP1 inh: 2; pPAFAH FP inh: 33*; PAFAH1B2 inh: -2

What do the screens show for `COc1ccc(-c2ccc3c(=O)cc(-c4ccsc4)oc3c2)cn1`?
ASAP1 GAP inh: 26*; PAFAH1B3 FP inh: -79; PAFAH2 FP inh: -37; ARFGAP1 inh: 36*; pPAFAH FP inh: 5; PAFAH1B2 inh: -46

What do the screens show for `O=C(NCCO)c1cc2cc(Cl)cc(Cl)c2oc1=O`?
ASAP1 GAP inh: 6; PAFAH1B3 FP inh: -2; PAFAH2 FP inh: -1; ARFGAP1 inh: -2; pPAFAH FP inh: 3; PAFAH1B2 inh: 0

Results for CC(=O)Nc1ccc(C(=O)OCC(=O)c2ccc(C)c([N+](=O)[O-])c2)cc1 ?
ASAP1 GAP inh: -3; PAFAH1B3 FP inh: 4; PAFAH2 FP inh: 33*; ARFGAP1 inh: -10; pPAFAH FP inh: -8; PAFAH1B2 inh: -2

What do the screens show for `Cc1cc(C)c(S(=O)(=O)c2cccc(Cl)c2)c(=O)[nH]1`?
ASAP1 GAP inh: 18; PAFAH1B3 FP inh: 9; PAFAH2 FP inh: -4; ARFGAP1 inh: -1; pPAFAH FP inh: 3; PAFAH1B2 inh: 3

What do the screens show for `O=C(O)CCCN1C(=O)/C(=C\c2ccccc2OCc2ccccc2)SC1=S`?
ASAP1 GAP inh: 2; PAFAH1B3 FP inh: 10; PAFAH2 FP inh: 15; ARFGAP1 inh: -19; pPAFAH FP inh: 29*; PAFAH1B2 inh: 11

Results for Cc1ccc(NC(=O)c2ccccc2F)cc1S(=O)(=O)N1CCCCCC1 ?
ASAP1 GAP inh: -12; PAFAH1B3 FP inh: -1; PAFAH2 FP inh: 6; ARFGAP1 inh: 6; pPAFAH FP inh: -2; PAFAH1B2 inh: 0

How did C[C@H](CO)N1C[C@H](C)[C@@H](CN(C)C(=O)Nc2ccc3c(c2)OCO3)Oc2c(NC(=O)Nc3ccc(C(F)(F)F)cc3)cccc2C1=O do in these assays?
ASAP1 GAP inh: -2; PAFAH1B3 FP inh: 3; PAFAH2 FP inh: -9; ARFGAP1 inh: 12; pPAFAH FP inh: 0; PAFAH1B2 inh: 28*

Results for Cc1nc(N2CCOCC2)c2cc(-c3ccccc3)sc2n1 ?
ASAP1 GAP inh: -2; PAFAH1B3 FP inh: -2; PAFAH2 FP inh: 0; ARFGAP1 inh: -6; pPAFAH FP inh: 4; PAFAH1B2 inh: 5

How did O=C(COc1ccccc1)NCCSCc1ccc(Cl)cc1 do in these assays?
ASAP1 GAP inh: -4; PAFAH1B3 FP inh: 2; PAFAH2 FP inh: -2; ARFGAP1 inh: 18; pPAFAH FP inh: 11; PAFAH1B2 inh: 3

How did O=C1CCNc2cc3ccccc3cc21 do in these assays?
PAFAH1B3 FP inh: 9; PAFAH2 FP inh: 4; pPAFAH FP inh: 31*; PAFAH1B2 inh: 3

Results for CC(=O)Nc1cc2nc3ccccc3oc-2cc1=O ?
ASAP1 GAP inh: 14

Results for OC(c1nc2ccccc2[nH]1)C(O)c1nc2ccccc2[nH]1 (stereo not given) ?
ASAP1 GAP inh: 0; PAFAH1B3 FP inh: 4; PAFAH2 FP inh: -5; ARFGAP1 inh: 5; pPAFAH FP inh: 4; PAFAH1B2 inh: 1

Results for CCOC(=O)C1=C(C)NC(=S)NC1c1ccc(OCC(=O)N2CCCCCC2)c(OC)c1 (stereo not given) ?
ASAP1 GAP inh: -1; PAFAH1B3 FP inh: 5; PAFAH2 FP inh: 18; ARFGAP1 inh: 6; pPAFAH FP inh: -1; PAFAH1B2 inh: 0

Results for Cc1ccc(S(=O)(=O)NCCCCCC(=O)NCCc2ccccc2)cc1 ?
ASAP1 GAP inh: -9; PAFAH1B3 FP inh: 13; PAFAH2 FP inh: -1; ARFGAP1 inh: -2; pPAFAH FP inh: 13; PAFAH1B2 inh: 30*

How did COc1cc([N+](=O)[O-])ccc1NC(=O)COC(=O)c1n[nH]c2ccccc12 do in these assays?
ASAP1 GAP inh: -1; PAFAH1B3 FP inh: 3; PAFAH2 FP inh: 7; ARFGAP1 inh: 5; pPAFAH FP inh: -1; PAFAH1B2 inh: -1

Results for CCN(CC(=O)Nc1sc2c(c1C#N)CCC(C)C2)Cc1nc2ccccc2c(=O)[nH]1 (stereo not given) ?
ASAP1 GAP inh: 3; PAFAH1B3 FP inh: 2; PAFAH2 FP inh: 7; ARFGAP1 inh: -8; pPAFAH FP inh: 4; PAFAH1B2 inh: 27*

Results for COc1ccc(CNC(=O)COC(=O)c2ccc(C(=O)c3ccccc3)cc2)cc1 ?
ASAP1 GAP inh: -3; PAFAH1B3 FP inh: 13; PAFAH2 FP inh: -1; ARFGAP1 inh: -9; pPAFAH FP inh: 31*; PAFAH1B2 inh: 5
